A selection: hits, their analogues and other compounds. The true share with any hit is near 9.3%.
PostGolgi ctrl: growth of the yeast control strain, post-Golgi counter-screen | efflux-deficient yeast background strain, growth absorbance A615, 16 h | inhibition, % at 10 µM | 98,000 compounds, 5% hits
Ecoli tolC: E. coli tolC mutant growth inhibition | E. coli BW25113 tolC mutant growth, OD615 | growth inhibition, % at 10 µM (by protocol) | 65,000 compounds, 2.2% hits;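 active means growth inhibition at or above a cutoff equal to the mean over every tested compound plus 3 SD, cut at about 60% in these data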;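 further: growth measured after 20 h incubation at 37 °C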
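signal = optical density read at 615 nm | test system = E. coli ΔtolC::kan strain BW25113 | timing = 20 h compound exposure of bacteria at 37 °C | buffer or medium = LB medium plus 50 µg/mL kanamycin | compound dosing = 10 µM final, single dose | evaluation = % inhibition of E. coli growth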
D1 mod: allosteric modulators of human D1 dopamine receptor; HEK293 D1, CRE-luciferase, dopamine EC30 potentiation; actives deviate in either direction; B-score at 10 µM; 58,000 compounds, 5.9% hits; AID 641;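 active means luminescence count or its row- and column-corrected plate score outside the 99.7% band of the plate's sample wells, on either side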
Target sequence (P21728 whole entry, looked up): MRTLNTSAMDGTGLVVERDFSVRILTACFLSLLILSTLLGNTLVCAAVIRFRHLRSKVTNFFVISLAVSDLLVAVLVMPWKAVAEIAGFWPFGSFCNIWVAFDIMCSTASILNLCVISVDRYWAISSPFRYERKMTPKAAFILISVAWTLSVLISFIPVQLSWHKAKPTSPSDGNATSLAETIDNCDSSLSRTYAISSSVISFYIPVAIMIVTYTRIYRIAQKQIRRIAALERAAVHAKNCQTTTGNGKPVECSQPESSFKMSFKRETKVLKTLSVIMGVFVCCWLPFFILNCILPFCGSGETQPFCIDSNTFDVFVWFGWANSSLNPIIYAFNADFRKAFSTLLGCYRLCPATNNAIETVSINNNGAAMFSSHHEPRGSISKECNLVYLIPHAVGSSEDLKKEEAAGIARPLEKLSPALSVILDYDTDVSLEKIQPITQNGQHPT
PostGolgi yeast: growth inhibition of a yeast mutant, post-Golgi transport screen; post-Golgi transport phenotypic cell assay; inhibition, % at 10 µM; 98,000 compounds, 0.9% hits; AID 739;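 further: yeast cells grown in 1536-well plates; yeast grown about 18 h at 30C before absorbance read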
E coli WT exp: E. coli BW25113 growth inhibition, expanded screen; OD600 absorbance; growth inhibition, % at 100 µM; 98,000 compounds, 0.15% hits; AID 710;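 active means growth inhibition above about 50% at one test dose, limit read from the data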;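 further: growth measured after 20 h incubation at 37 °C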
DAT uptake mod: changed human dopamine transporter uptake under cocaine IC80 | Q01959 | LLC-PK1 hDAT cells, [14C]-dopamine uptake with cocaine IC80; actives deviate in either direction | 110,000 compounds, 1.3% hits | B-score at 10 µM;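 active means Z score or B-score, a plate-position-corrected score, falls beyond the plate's 99.7% confidence bounds, in either direction; inactive means both scores lie inside the 99.7% bounds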;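 further: scored against the spread of the other compound wells on the same plate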
* marks the source's active call; other numbers are inactive results; / = no result shown. Unless noted, no stated cut-off is given here; in the data, active means inhibition above about 30%; inactive means the rest.

SMILES	PostGolgi ctrl	Ecoli tolC	D1 mod	PostGolgi yeast	E coli WT exp	DAT uptake mod
CC(C)c1nc(SCC(=O)N2CCN(c3ccccc3)CC2)c2c(=O)n(C)c(=O)n(C)c2n1	11.8	-3.3	-3.86*	-7.8	-2.0	-0.226
COCn1c(-c2cccc(Br)c2)nc2ccccc21	8.4	19.4	0.276	2.3	14.0	0.219
CC(C)CCn1nnnc1C(C(C)C)N1CCC(C(N)=O)CC1 (configuration not stated)	/	/	/	/	/	-0.393
CCCCNC(=O)COC(=O)c1ccc(Cl)c(S(=O)(=O)N2CCCC2)c1	6.0	/	/	2.0	-3.0	-0.464
CNC(=S)N1N=C(c2ccc(C)cc2)CC1c1ccc(OC)cc1 (configuration not stated)	47.1*	/	/	-5.9	-16.0	0.63
CN(C)C(CNS(=O)(=O)c1ccc(Cl)cc1)c1cccnc1 (configuration not stated)	8.4	/	/	-8.4	5.0	-0.628
COc1ccccc1-c1nnc(NC(=O)C(C)SC2=NCCS2)s1 (configuration not stated)	37.5*	10.9	-0.00814	11.2	-9.0	-0.179
O=C1CCCc2ccccc2N1Cc1ccc(Cl)cc1Cl	31.0*	/	/	6.9	6.0	-0.664
CCOCCn1c(SCc2ccc(F)cc2)nc2c1c(=O)[nH]c(=O)n2C	-1.5	5.5	-0.0468	-3.7	-11.0	-0.227
O=C(CSCC(=O)OCn1nnc2ccccc2c1=O)Nc1ccc(Cl)cc1	32.1*	-7.4	-1.22	-0.3	3.0	/
COc1ccc2[nH]c3c(NCCN(C(C)C)C(C)C)ncnc3c2c1	5.2	-5.6	-1.9	2.1	12.0	1.74
CCCC1COC(Cn2cncn2)(c2ccc(C)cc2)O1 (configuration not stated)	92.8*	-1.0	2.49	100.6*	1.0	0.225
COc1ccccc1CNC(=O)C1CC(c2ccccc2C(F)(F)F)=NO1 (configuration not stated)	/	/	/	/	/	-0.254
C/C=C1\COC(C(=O)NCc2ccccc2)(C(F)(F)F)C=C1C=C(C)C (configuration not stated)	/	/	/	/	/	-0.951
CCOC(=O)n1c(=O)n(Cc2ccc(Cl)c(Cl)c2)c2ccccc21	65.7*	/	/	0.5	-11.0	-0.11
CCC(C)n1c(C)nc2c(c1=O)c1nc3ccccc3nc1n2-c1ccc2c(c1)OCCO2 (configuration not stated)	/	6.5	-5.27*	/	/	/
O=c1ccn(-c2cccc(C(F)(F)F)c2)nc1-c1ccn(-c2cccc(Cl)c2)n1	49.7*	/	/	10.4	-7.0	-0.122
O=C(c1ccc2c(=O)n(C3CCCC3)c(=S)[nH]c2c1)N1CCN(C2CCCCC2)CC1	8.6	67.6*	0.502	0.5	4.0	/
Cc1cc(C)n(-c2nc(NCCO)c3c4c(sc3n2)CCCC4)n1	21.0	54.3	0.0259	-0.3	-1.0	2.42
CC(C)Oc1ccc(C2C(C(=O)c3ccco3)=C(O)C(=O)N2CCCN(C)C)cc1 (configuration not stated)	/	-22.1	0.0255	/	/	/
CN(C)c1cccc(C(=O)OCC(=O)NCC2CCCO2)c1 (configuration not stated)	-2.1	3.9	-0.28	-4.2	3.0	-0.252
COc1ccc(/C(O)=C2/C(=O)C(=O)N(CCCN(C)C)C2c2cccc(Cl)c2)cc1OC (configuration not stated)	/	4.9	-0.274	/	/	/
Cc1ccc(C2C(C(=O)c3sc(C)nc3C)=C(O)C(=O)N2CCCN(C)C)o1 (configuration not stated)	/	-22.1	0.311	/	/	/
CCC(C)NS(=O)(=O)c1ccc(NS(=O)(=O)c2ccc(F)cc2)cc1 (configuration not stated)	5.1	/	/	-4.3	14.0	0.0903
Cc1ccc(-n2c(CNc3ccc(F)cc3)nnc2SCC(N)=O)cc1	10.1	/	/	-0.8	6.0	/
SMILES	PostGolgi ctrl	Ecoli tolC	D1 mod	PostGolgi yeast	E coli WT exp	DAT uptake mod
CCOC(=O)C1=C(O)/C(=C\c2ccc(CNC(=O)C(=O)Nc3ccccc3)o2)N=C1C	2.1	/	/	2.3	0.0	-0.912
Cc1ccc(-n2c(C)cc(C(=O)COC(=O)c3c(C)noc3C)c2C)cc1	22.1	82.4*	0.315	-3.0	-9.0	0.205
COCCN(Cc1cc2cccc(C)c2[nH]c1=O)C(=O)c1ccccc1	34.5*	-11.6	0.471	6.1	-5.0	0.756
O=C(CSCc1ccccc1)NNC(=S)Nc1cccc(Cl)c1Cl	31.4*	/	/	-6.7	7.0	0.222
COc1ccc(C(c2nnnn2Cc2cccs2)N2CCN(c3ccc(F)cc3)CC2)cc1OC (configuration not stated)	8.1	27.1	-2.14	18.5	-8.0	1.2
CCC(C)n1cnc2c(c1=O)c1nc3ccccc3nc1n2Cc1ccc(OC)cc1 (configuration not stated)	36.0*	/	/	-4.6	-11.0	1.61
Cc1cccc(OCCCC(=O)N2CCCc3ccccc32)c1C	27.1	/	/	-1.0	2.0	0.261
Cc1ccc(C(=O)CC(=O)c2cccc(F)c2)c(O)c1	27.2	/	/	4.2	-8.0	0.0605
Cc1ccccc1Nc1nc(N)nc(CSc2nnnn2-c2ccccc2)n1	21.7	20.0	1.82	-1.3	2.0	2.67
Cc1ccc(NC(=O)C2CCCN2C(=O)Oc2ccccc2)cc1 (configuration not stated)	9.9	-5.3	0.436	2.6	4.0	-0.0214
CCOC(=O)c1sc(Nc2ccccc2)nc1C	10.9	/	/	5.0	-1.0	1.51
CC(NC(=O)c1cc2c(=O)n(C)c3ccccc3c2n1C)c1ccc2c(c1)OCCO2 (configuration not stated)	/	28.3	-4.62*	/	/	0.312
O=C(CCc1ccccc1)NNC(=S)NC(=O)c1ccccc1	32.4*	/	/	20.6	63.0*	0.317
Cn1cnc2c1c(=O)n(Cc1ccccc1)c(=O)n2C	-6.8	-10.2	/	-7.4	5.0	-1.15
CC(=O)c1sc(Nc2nc3ccc(F)cc3s2)nc1C	27.3	60.1	/	7.3	-4.0	-0.00511
CCN(CC)C(=O)COC(=O)c1cc(-c2ccc(OC)cc2)nc2ccccc12	39.9*	/	/	1.4	-26.0	0.498
CCOC(=O)N1CCN(C(=O)CS(=O)(=O)c2cn(Cc3cccc(F)c3)c3ccccc23)CC1	4.7	-10.8	-0.376	3.0	-6.0	-1.41
COc1ccc(S(=O)(=O)N2CCC(n3cnc4cc(C(F)(F)F)ccc43)CC2)cc1	40.7*	20.6	2.37	-1.6	-1.0	1.55
CCN(Cc1ccccc1)C(=O)c1cc2c(=O)oc3ccc(C)cc3c2s1	47.0*	/	/	5.3	-22.0	-0.537
C=CCSc1nc2ccccc2n1C(=O)/C=C/c1ccc(OC)c(OC)c1	0.6	/	/	-2.2	-2.0	-0.225
CCOC(=O)c1c(NC(=O)CC2SC(N)=NC2=O)sc2c1CCCC2 (configuration not stated)	8.0	/	/	4.5	-1.0	1.73
